Tests used:
MDA-MB-231 [1] = assay: Antiproliferative activity against human MDA-MB-231 cells assessed as inhibition of cell growth at 10 uM incubated for 48 hrs by MTT assay; type: functional
In short: (§1)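 Single-concentration screen: cells (ATCC; 37 °C, 5% CO₂) seeded at 4 × 10⁴ per well, adhered overnight, then treated 48 h at 10 μM. Medium removed, MTT (2.5 mg mL⁻¹) added for 4 h, formazan dissolved in DMSO, absorbance read at 570 nm; percent inhibition versus untreated cells.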

MCF7 [2] = assay: Antiproliferative activity against human MCF7 cells assessed as inhibition of cell growth at 10 uM incubated for 48 hrs by MTT assay; type: functional; in short: as §1
ZR-75-1 [3] = assay: Antiproliferative activity against human ZR-75-1 cells assessed as inhibition of cell growth at 10 uM incubated for 48 hrs by MTT assay; type: functional; in short: as §1
MDA-MB-231 [4] = assay: Antiproliferative activity against human MDA-MB-231 cells assessed as inhibition of cell growth incubated for 48 hrs by MTT assay; type: functional, cell-based; conditions: MDA-MB-231, 48 h
ZR-75-1 [5] = assay: Antiproliferative activity against human ZR-75-1 cells assessed as inhibition of cell growth incubated for 48 hrs by MTT assay; type: functional, cell-based; conditions: ZR-75-1, 48 h
MCF7 [6] = assay: Antiproliferative activity against human MCF7 cells assessed as inhibition of cell growth incubated for 48 hrs by MTT assay; type: functional, cell-based; conditions: MCF7, 48 h
In short: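 MCF-7 exposed 48 h to 0.625, 1.25, 2.5, 5, 10, 20 and 40 μM. MTT (2.5 mg mL⁻¹) added for 4 h, medium removed, formazan solubilized in DMSO, absorbance at 570 nm; percent growth inhibition calculated and IC50 derived.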

[7] = Cytotoxicity against human MCF-10A cells assessed as inhibition of cell growth incubated for 24 hrs by MTT assay; type: toxicity, cell-based
In short: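 Non-tumorigenic MCF-10A breast epithelial cells in 96-well plates (5% CO₂) exposed 24 h to 10, 50 and 100 μM. MTT (2.5 mg mL⁻¹) for 4 h, formazan dissolved in DMSO, absorbance at 570 nm; percent growth inhibition calculated to estimate IC50.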

Row | Structure (SMILES) | inhibition at 10 µM (MDA-MB-231 [1]) [%] | inhibition at 10 µM (MCF7 [2]) [%] | inhibition at 10 µM (ZR-75-1 [3]) [%] | IC50 (MDA-MB-231 [4]) [µM] | IC50 (ZR-75-1 [5]) [µM] | IC50 (MCF7 [6]) [µM] | IC50 at 24 h [7] [µM]
1 | COc1cccc(-c2ncn(-c3cc(OC)c(OC)c(OC)c3)n2)c1 | 16.4 | 16.4 | – | – | – | – | –
2 | COc1cc(-n2cnc(-c3cccc(C=O)c3)n2)cc(OC)c1OC | 22.6 | 13.4 | – | – | – | – | –
3 | COc1ccc(-n2cnc(-c3ccc(F)c(F)c3)n2)cc1OC | 7.98 | 16.1 | – | – | – | – | –
4 | COc1ccc(-c2ncn(-c3cc(OC)c(OC)c(OC)c3)n2)cn1 | 5.25 | 35.9 | 4.95 | – | – | – | –
5 | COc1ccc(-n2cnc(-c3cccc(C(F)(F)F)c3)n2)cc1OC | 12.8 | 18.4 | – | – | – | – | –
6 | COc1ccc(-c2ncn(-c3cc(OC)c(OC)c(OC)c3)n2)cc1OC | 23.5 | 28.9 | – | – | – | – | –
7 | COc1cc(-n2cnc(-c3cc(Cl)cc(Cl)c3)n2)cc(OC)c1OC | 17.4 | 0 | – | – | – | – | –
8 | COc1cc(-n2cnc(-c3ccc4c(c3)OCO4)n2)cc(OC)c1OC | 17.9 | 21.2 | – | – | – | – | –
9 | c1cc2c(cc1-c1ncn(-c3ccc4c(c3)OCO4)n1)OCO2 | 17.1 | 8.99 | – | – | – | – | –
10 | COc1ccc(-c2ncn(-c3ccccc3)n2)cc1 | 0 | 0.853 | 0 | – | – | – | –
11 | COc1cc(-n2cnc(-c3ccc4nc[nH]c4c3)n2)cc(OC)c1OC | 31.6 | 58.5 | 21.2 | 15 | 93 | 5.2 | > 100
12 | COc1cc(-n2cnc(-c3cccc(O)c3)n2)cc(OC)c1OC | 10.4 | 32.8 | 8.54 | – | – | – | –

— ChEMBL document CHEMBL6083223, “Development of di-arylated 1,2,4-triazole-based derivatives as therapeutic agents against breast cancer: synthesis and biological evaluation” (RSC Med Chem, 2024)
